The conditions of data set [1]: patients; cited from earlier work.
The subject of data set [2] is KB-HURs cells. To be noted: cited from earlier work.
Data set [3] deals with T1, recombinant hRRM2/hRRM1 (Homo sapiens, UniProt P31350).
T1 sequence (P31350 1-389): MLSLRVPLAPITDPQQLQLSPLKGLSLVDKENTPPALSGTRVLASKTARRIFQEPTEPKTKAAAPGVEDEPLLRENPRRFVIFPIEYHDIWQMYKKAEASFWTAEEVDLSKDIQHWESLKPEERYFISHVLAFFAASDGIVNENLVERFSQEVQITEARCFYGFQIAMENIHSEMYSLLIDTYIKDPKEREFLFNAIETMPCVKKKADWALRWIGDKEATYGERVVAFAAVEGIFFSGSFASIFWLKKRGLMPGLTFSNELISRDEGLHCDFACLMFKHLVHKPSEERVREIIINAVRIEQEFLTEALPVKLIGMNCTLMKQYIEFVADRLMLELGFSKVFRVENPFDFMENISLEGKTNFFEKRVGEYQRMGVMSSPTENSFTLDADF
As to the kind of experiment: [3H] CDP reduction assay, recombinant hRRM2/hRRM1. Type of data set: biochemical.

Data set [4] has as its target T2, C-terminal truncated hRRM2 (Homo sapiens, UniProt P31350).
T2 sequence (P31350 1-348 limits assumed): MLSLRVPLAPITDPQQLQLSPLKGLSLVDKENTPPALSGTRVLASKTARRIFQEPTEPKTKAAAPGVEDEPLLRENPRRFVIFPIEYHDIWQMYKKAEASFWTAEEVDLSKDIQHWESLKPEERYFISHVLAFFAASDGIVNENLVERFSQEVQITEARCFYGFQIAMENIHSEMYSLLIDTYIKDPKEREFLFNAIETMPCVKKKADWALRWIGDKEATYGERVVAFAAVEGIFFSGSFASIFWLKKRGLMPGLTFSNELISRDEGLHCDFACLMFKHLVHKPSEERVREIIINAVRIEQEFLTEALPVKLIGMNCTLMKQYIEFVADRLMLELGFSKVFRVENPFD
As to the kind of experiment: Surface plasmon resonance, C-terminal truncated hRRM2. Type of data set: binding. To be noted: 0.0 – 50.0 µM compound. In outline:
(§1)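 Surface plasmon resonance on a Biacore […], with full-length or C-terminally truncated hRRM2 immobilised on CM4 sensor chips. Test compound was injected at 0.0–50.0 µM and binding was read from sensorgrams.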

For data set [5], the system named is MOLT-4 tumor xenograft. As to the kind of experiment: MOLT-4 tumor xenograft in mice. Type of data set: in vivo, mouse. To be noted: twice-daily oral dosing 50 mg/kg and 100 mg/kg, Day 12. The method, boiled down: (§2)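 Female NSG (NOD/SCID/IL2Rgamma null) mice, 8–10 weeks old, received 5×10^6 MOLT-4 or TOV-112D cells subcutaneously in the right flank. Tumour volume was taken as 0.5×l×w2. Once tumours reached about 70 mm3, test compound in 30% solutol was given daily by gavage on a one- or two-dose schedule. Mice were sacrificed on day 28 after implantation; 4 animals/group, mean ± SD.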

For data set [6], the target named is T3, immobilized full-length hRRM2 (Homo sapiens, UniProt P31350).
T3 sequence (P31350 1-389): T1 sequence (P31350 1-389)
As to the kind of experiment: Surface plasmon resonance, immobilized full-length hRRM2. Type of data set: binding. To be noted: 0.0 – 50.0 µM compound. The method, boiled down:
as §1

The subject of data set [7] is NCI broad panel of 60 human cancer cell lines. Nature of the data set: NCI 60 human cancer cell line panel, MTT cytotoxicity. Format: cell-based. Conditions: 10 µM.
Data set [8] has as its system KB-HURs cells. As to the kind of experiment: 72 h viability assay, HU-resistant KB clone. Format: cell-based, human. In outline: (§3)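 72 h MTS viability test (CellTiter 96 AQueous) on 10 replicate wells per condition, following the kit instructions. IC50 is the concentration that lowers viability to 50% of the DMSO control. KB cells were grown in RPMI 1640 with 10% FBS and 1% penicillin-streptomycin at 37°C in humidified 5% CO2. KB-HURs and KB-Gem are KB-derived resistant clones.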

The subject of data set [9] is KB-Gem cells. Nature of the data set: 72 h viability assay, gemcitabine-resistant KB clone. Type of data set: cell-based. To be noted: Homo sapiens, read-out: IC50, toxicity assay. In outline: as §3
In data set [10] the target is T4, RRM1-RRM2 interaction (Homo sapiens, UniProt P31350).
T4 sequence (P31350 1-389): T1 sequence (P31350 1-389)
Format: binding. In outline: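 Surface plasmon resonance on a Biacore […] with hRRM2 immobilised on a CM4 chip. hRRM1 (0–1 µM) binding was first confirmed and a KD derived. A fixed 0.5 µM hRRM1 was then co-injected with test compound at 0–50 µM, and sensorgrams were read.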

Data set [11] addresses T5, endogenously expressed RNR in KB cells (Homo sapiens, UniProt P31350).
T5 sequence (P31350 1-389): T1 sequence (P31350 1-389)
Nature of the data set: RNR activity in cell lysates of KB cells. Type of data set: cell-based. To be noted: 24 h incubation, 10 µM.

Data set [12] concerns the target T6, RNR in MOLT-4 tumor xenografts (Homo sapiens, UniProt P31350).
T6 sequence (P31350 1-389): T1 sequence (P31350 1-389)
As to the kind of experiment: RNR activity in extracts of MOLT-4 tumor xenografts. Format: in vivo, mouse. To be noted: mice treated for 12 days, 100 mg/kg. The method, boiled down: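 RNR activity was measured in extracts of subcutaneous MOLT-4 xenografts from NSG mice dosed orally for 12 days with vehicle (solutol-15) or 100 mg/kg test compound.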

Data set [13] deals with NHDF cells. Nature of the data set: 72 h viability assay, normal dermal fibroblasts. Type of data set: cell-based. Conditions: Homo sapiens, read-out: IC50, viability.
Data set [14] concerns dNTP pools in MOLT-4 tumor xenografts. As to the kind of experiment: Intratumoral dNTP pools of MOLT-4 tumor xenografts. Conditions: MOLT-4 xenografts, treated vs. control. Format: in vivo, mouse.
Data set [15] has as its system hRRM2 protein level in TOV-112D cells. Nature of the data set: Western blot of hRRM2 protein level, TOV-112D cells. Format: cell-based, human. To be noted: 20 µM. In outline: (§4)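 KB and TOV-112D cells were treated with 20 µM test compound for a series of times. Lysates were western blotted for hRRM2, with β-actin as loading control.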
Data set [16] concerns hRRM2 protein level in KB cells. Nature of the data set: Western blot of hRRM2 protein level, KB cells. To be noted: 20 µM. Format: cell-based, human. In outline: as §4
Data set [17] relates to KBHURs cells. As to the kind of experiment: Real-time cell proliferation. Type of data set: cell-based, human. To be noted: COH29 2–250 µM. The method, boiled down:
(§5)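 Cell proliferation was followed by real-time electronic cell sensing (RT-CES, W200 16X) with 2,500 cells seeded per well. From 24 h after seeding, the cell index was recorded every half hour for 120 hours. Quadruplicate samples were used, and traces show the mean of 4 replicates.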

The test system of data set [18] is KB cells. As to the kind of experiment: Cell cycle and apoptosis by flow cytometry, KB cells. Format: cell-based, human. The method, boiled down: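 After 48 h of treatment, KB cells were analysed on a FACScalibur flow cytometer. Propidium iodide staining gave cell-cycle distribution and Annexin V signal gave apoptosis.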
Data set [19] deals with dNTP pools in MOLT-4 cells. Nature of the data set: dNTP pools in MOLT-4 cells. To be noted: 10 µM, by 24 h. Format: cell-based, human. In outline: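 MOLT-4 cells were exposed to 10 µM test compound or left untreated (control). dATP, dCTP and dGTP levels were measured after 4, 8 and 24 h.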
In data set [20] the test system is KB cells. Nature of the data set: 72 h MTS viability assay, KB cells. Format: cell-based, human. In outline:
as §3

Data set [21] in a line: Tolerability in mice. Type of data set: in vivo. To be noted: up to a daily dose of 500 mg/kg.
Data set [22] has as its system TOV-112D tumor xenograft. As to the kind of experiment: TOV-112D tumor xenograft in mice. Format: in vivo, mouse. To be noted: 200, 300, or 400 mg/kg/day oral, 7 days. The method, boiled down: as §2
Data set [23] is described as follows: Pharmacokinetics in mice, HPLC-MS/MS of plasma. Type of data set: in vivo, mouse. The method, boiled down:
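Mice received 800 mg/kg test compound orally or intravenously. Plasma levels were measured by HPLC-tandem mass spectrometry (Agilent 1100 capillary LC with triple-quadrupole MS). Oral bioavailability was derived by comparison with the intravenous route.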

The subject of data set [24] is KB-Gem cells. Nature of the data set: Real-time cell proliferation. Format: cell-based, human. To be noted: COH29 2–250 µM.
Data set [25] deals with KB cells. As to the kind of experiment: Real-time cell proliferation. To be noted: 20 µM COH29, 20 µM Gem or 1 mM HU. Type of data set: cell-based, human. In outline: as §5
The mark [26] stands for this setting: Homo sapiens, KB, read-out: IC50, cell proliferation/viability.
Setting [27] is: female, Balb/c nude, mouse, plasma, po, 800 mg/kg.

SMILES strings stand for the structures. Read-outs that look alike come from different tables or passages of the source.

With `NC(=S)NN=Cc1ncccc1N` [3-AP, 3-aminopyridine-2-carboxaldehyde thiosemicarbazone], the “toxicities reported from the phase I trial” value in data set [1] is “hypoxia, respiratory distress, and methemoglobulinemia”. The “activity in KBHURs” value in [2] is “active”.
Turning to `O=C(Nc1nc(-c2ccc(O)c(O)c2)c(-c2ccccc2)s1)c1ccc(O)c(O)c1` [COH29, N-(4–(3,4-dihydroxyphenyl)-5-phenylthiazol-2-yl)-3,4-dihydroxybenzamide], the IC50 in [3] was 16 µM; in [8] (Homo sapiens, read-out: IC50, toxicity assay), 8 µM; in data set [9] it was 8 µM; in data set [13], 82 µM; in data set [20] (setting [26]), 8 µM. Further, the “binding after removal of 41 C-terminal amino acids from hRRM2” value in [4] is on record as “greatly decreased”. Besides, in data set [5], the “MOLT-4 tumor xenograft growth” value is “dose-dependent inhibition”. For the same compound, in data set [6], the “interaction with immobilized full-length hRRM2 (sensorgram)” value is listed as “dose-dependent interaction”. Besides, the “cytotoxicity in NCI 60 panel” value in data set [7] was “Impressive inhibition of most of the cancer cell lines”. Besides, in data set [10] (0.5 µM RRM1, 0 – 50 µM compound), the “effect on RRM1-RRM2 binding” value is “interfered with RRM1-RRM2 binding in a dose-dependent manner”. Further, in data set [10] (12.5 µM compound, 0.5 µM RRM1), the “effect on RRM1-RRM2 interaction at low dose” value was “enhanced RRM1-RRM2 interaction”. The “effect on RRM1-RRM2 complex at higher dose” value in data set [10] (> 25µM compound, 0.5 µM RRM1) was “disrupted the complex”. Moreover, in data set [11], the “decrease of endogenously expressed RNR activity” value is reported as “approximately 50%”. The “RNR activity in extracts of MOLT-4 tumor xenografts” value in data set [12] is listed as “dramatically lower”. The “intratumoral dNTP pools” value in [14] was “decreased”. The hRRM2 protein level entry in data set [15] and in data set [16] was “unaffected” each time. The “real-time growth of KBHURs” value in [17] is “remained sensitive”. Further, the apoptosis result in data set [18] was “underwent apoptosis”. In data set [18] (48 h treatment), the cell cycle distribution entry is recorded as “arrested at S-phase”. For the same compound, the “levels of dATP, dCTP and dGTP” value in data set [19] was “all pools were greatly decreased”. In addition, the “tolerability, side effects” value in data set [21] is “no appreciable side effects”. The “TOV-112D tumor xenograft growth” value in data set [22] is “dose-dependent inhibition”. This compound had a peak plasma concentration in [23] (PO 800 mg/kg in 30% solutol, female Balb/c nude mice) of 10 µM. Further, in data set [23] (setting [27]), the Tmax turned out to be 30 min. Besides, the concentration at 24 h in data set [23] (setting [27]) was roughly 200 nM. The “real-time growth of KB-Gem” value in data set [24] is “cytotoxic activity is strong and is unaffected by Gem resistance”. Besides, the “real-time KB cell growth after addition at 24 h” value (“real-time KB cell growth” below) in data set [25] was “essentially halted”.
`Nc1ccn([C@@H]2O[C@H](CO)[C@@H](O)C2(F)F)c(=O)n1` [Gem, gemcitabine]: the figures for the IC50 in data set [9] and in data set [20] (setting [26]) were 1000 µM and 9 µM, respectively. In addition, in data set [25], the “real-time KB cell growth” value is “cell growth continued”.
Turning to `NC(=O)NO` [HU, hydroxyurea], the IC50 in data set [8] (read-out: IC50, toxicity assay, KB-HURs) was 320 µM; in data set [20] (read-out: IC50, cell proliferation/viability, KB cells) it was 180 µM. Besides, in data set [25], the “real-time KB cell growth” value was “cell growth continued”.
